This is one part of a sample in which hits are shown more often than they occur.
Insulin prom act – TRM-6 insulin promoter activation; hit rate 0.81% among 130,000; TRM-6 cells, insulin promoter eGFP reporter, imaging; plate-scaled: unstimulated 0, stimulated control 100; AID 1296; activation, % at 2 µM;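 active = activation at 2 µM above a set limit, confirmed on inspection of the cell images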;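 note: share of cells whose green reporter signal exceeds an intensity cutoff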
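Material: Human fetal islet-derived TRM-6 cells with tamoxifen-inducible insulin promoter–eGFP reporter | Medium: Low-glucose (5.5 mM) medium with tamoxifen | Probe or stimulus: Tamoxifen inducer, 0.75 µM, in seeding medium | Schedule: Tamoxifen pre-incubation 15 h overnight, then compound exposure 48 h at 37 °C | Detection: High-content imaging of fixed cells with Hoechst nuclear stain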
The depositor's hits bear a star.

SMILES	Insulin prom act
CS(=O)(=O)N(CC(=O)N1CCCCCC1)Cc1ccc(Cl)cc1	-7
Cc1cccn2c(=O)c3cc(C(=O)NCCCN4CCCC4=O)n(C)c3nc12	0
COc1cccc(-n2nnc3c(=O)n(CC(=O)Nc4ccc(C)cc4)cnc32)c1	116
Cc1ccc(S(=O)(=O)c2c(C)cc(C)nc2Cl)cc1	3
Brc1ccc(OCCCCCN2CCOCC2)cc1	0
Cc1ccc(OCC(O)CNC(=O)c2ccccc2C(=O)O)cc1 (centres undefined)	3
COc1cc(/C=C(\C#N)c2nc3ccccc3[nH]2)cc(Br)c1OCc1ccc(F)cc1	-7
O=C(NNC1OC(CO)C(O)C(O)C1O)c1cccc(Br)c1 (centres undefined)	0
CCOC(=O)N1CCN(C(=O)c2cn(CC)c3cc(N4CCN(C)CC4)c(F)cc3c2=O)CC1	7
S=C(Nc1ccc(Cl)c(Cl)c1)NC1CCCCC1	9
Cn1c(SCC(=O)C(C)(C)C)nnc1-c1ccncc1	0
C/C(=N\N1CCN(c2ccc(Cl)cc2)CC1)c1cccs1	9
CCOC(=O)c1cnc2c(C)c(-c3ccccc3)[nH]n2c1=O	0
Cc1cccc(-n2nc3c(c2NC(=O)c2ccc(Br)o2)CSC3)c1	-7
O=C(Nc1nc2ccccc2s1)C1=NN(c2ccccc2)C(=O)CC1	7
CC1(C)Cc2ccccc2-c2nnc(-c3ccccn3)n21	-7
C=CCc1c(OC(C)=O)c2ccccc2n(C)c1=O	103
CCOc1ccc(NS(=O)(=O)c2ccc(NC(=S)NC(C)=O)cc2)cc1	7
Cc1nn(Cc2ccccc2)c(C)c1NC(=O)CCCn1nc([N+](=O)[O-])c(Cl)c1C	0
COc1cccc(-n2c(SCC(N)=O)nnc2-c2ccncc2)c1	-91
C=CCn1c(CNC(=O)c2ccco2)nnc1SCC(=O)c1ccccc1	255*
CC1(C)CC(=O)C2=C(C1)N(c1ccccc1)C(=O)CC2c1ccc(O)cc1 (centres undefined)	7
Cc1ccsc1C=C1C(=O)c2ccccc2C1=O	312*
CC(c1ccccc1)N1C(=O)c2ccc(C(=O)NCc3ccco3)cc2C1=O (centres undefined)	440*
O=C(O)c1cn(Cc2ccccc2)c2ccccc2c1=O	383*
SMILES	Insulin prom act
CCN(CCCn1c(=S)[nH]c2ccc(N3CCOCC3)cc2c1=O)c1ccccc1	6
COc1ccc(NC(=O)COC(=O)c2ccco2)c([N+](=O)[O-])c1	-9
N/C(=N\OC(=O)CCC1CCCC1)c1ccccn1	-7
Cc1cc(C)cc(Oc2ccccc2/C=N\O)c1	223*
CCC(Cc1ccccc1)NC(=O)CCn1cccc1 (centres undefined)	3
O=C(CSc1nnc(-c2ccc(O)cc2)n1Cc1ccco1)c1ccccc1	77*
COc1ccc2c(=O)c(N3C(=O)c4ccccc4C3=O)coc2c1	28
CCNC(=O)CSc1nnc(-c2ccc(OC)cc2)n1CC(C)C	-9
CC1=C(C(=O)Nc2ccc(F)cc2)C(c2ccc(C)o2)C2=C(CC(C)(C)CC2=O)N1 (centres undefined)	296
Cc1[nH]c2ccccc2c1/C=C/c1nc2ccccc2c(=O)n1CCO	0
CC(C)N(C(=O)CN1C(=O)NC2(CCCCCC2)C1=O)C(C)C	4
Cc1cccc(-c2cc(C(=O)Nc3ccc4c(c3)OCCO4)c3ccccc3n2)c1	-3
CCN(CC)c1ccc(/C=N/NC(=O)C(O)(c2ccccc2)c2ccccc2)o1	116
O=C(/C=C/Nc1ccc([N+](=O)[O-])cc1Br)c1cccc2ccccc12	6
C=CCn1c(C(CC(C)C)CC(C)O)n[nH]c1=S (centres undefined)	-100
Cc1ccc(CC2SC(=O)NC2=O)cc1Cl (centres undefined)	9
CCN(CC)S(=O)(=O)c1ccc(N2CCCC2)c(C(=O)Nc2ccc(OC)c(Cl)c2)c1	0
COc1cc2c(cc1NC(=O)COc1ccc3ccccc3c1)oc1ccccc12	-7
O=C(CO/N=C/c1cccc([N+](=O)[O-])c1)NC1CCCCCC1	450*
O=C(Oc1ccccc1)c1c(Cl)cccc1P(=O)(O)O	-9
CC1CCN(C(=O)c2ccc(S(=O)(=O)Cc3ccccc3F)c([N+](=O)[O-])c2)CC1	5
Cc1cc(C)c(OCCN2C(=O)NC(C)(C)C2=O)c(Cl)c1	8
C/C=C(\C)CN1CCN(c2ccc(C)cc2)CC1	-9
Cc1nnc(SCC(=O)NCc2ccccc2)[nH]c1=O	136
CCOC(=O)N1CCN(C(=O)CSc2ccc(-c3ccncc3)nn2)CC1	-75
SMILES	Insulin prom act
CN(C)CCCC(C)(O)C(Cc1ccccc1)c1ccccc1 (centres undefined)	-8
CCC1=Nc2cc(C(=O)NCCCOC(C)C)ccc2Sc2ccccc21	110*
COc1ccc[nH]c1=O	154*
Cc1cccc(NCC(=O)N/N=C/c2cccc(Br)c2)c1	-3
CC(=O)c1ccc(NS(=O)(=O)c2ccc(N)cc2)cc1	-6
Cc1ccc(CC2S/C(=N/c3ccccn3)NC2=O)cc1 (centres undefined)	0
CCC(C)(C)NC(=O)C(c1cccn1C)N(C(=O)Cn1nnc2ccccc21)c1ccc(OC)cc1 (centres undefined)	150*
COc1cc(/C=C(\C#N)c2nc3ccccc3s2)ccc1OCC(=O)Nc1ccccc1	162
N/C(=N/O)C(c1ccccc1)c1ccccc1	-8
CCOc1ccc(C(=O)OCCN(CC)CC)cc1	-80
C=CCn1c(CNC(=O)c2cccs2)nnc1SCC(=O)c1ccc(Br)cc1	92*
COc1cccc(N(CC(=O)NCCSc2ccc(Cl)cc2)S(C)(=O)=O)c1	93*
CC(=O)c1ccc(OCCCC(=O)NC2CCCc3ccccc32)cc1 (centres undefined)	9
Cc1cc(C)c2nc(SCC(=O)Nc3ccccc3N3CCOCC3)c(C#N)cc2c1	329
CC(C)C(=O)Nc1cccc(NC(=O)c2cc3ccccc3o2)c1	-79
Cc1ccccc1N1C(=O)CC2(CCCC2)CC1=O	115
CC(C)Cc1nc(N2CCN(C(=O)c3ccco3)CC2)c(C#N)c2c1CCC2	-8
CCC1=NNc2cccc3c(OC)ccc1c23	3
O=C(Nc1ccccc1)c1ccc[nH]1	-8
CCCN1CCC(N(C)CCc2ccc(OC)c(OC)c2)CC1	127*
Cc1ccc(C(=O)O)cc1-c1ccc(C=C2C(=O)c3ccccc3C2=O)o1	0
Cc1cc(/C=C2/SC(=S)N(c3ccc([N+](=O)[O-])cc3)C2=O)c(C)n1-c1cccnc1	119
N#C/C(=C/c1cccs1)c1nc2ccccc2[nH]1	-75
CCc1nnc(NC(=O)C2COc3ccccc3O2)s1 (centres undefined)	-5
CCn1cc(C(=O)Nc2cc3c(cc2NC(C)=O)OCCO3)c(=O)c2ccc(C)nc21	0
CCn1c(=O)n(CC)c2cc(S(N)(=O)=O)c(C)cc21	525*
O=C(Nc1ccccc1)/C(=C\c1cccs1)NC(=O)c1ccccc1	-7
Cc1cc(NC(=O)/C=C/c2cccc(Cl)c2)n(-c2nc3ccccc3[nH]2)n1	300*

Screening data: PubChem BioAssay, Columbia University Molecular Screening Center
